Experimental data as given in ChEMBL document CHEMBL1149202, “N-Aryl-gamma-lactams as integrin alphavbeta3 antagonists” (Bioorg Med Chem Lett, 2004).
pKi: −log10 of the molar value.

Key:
[1] = target: Integrin alpha-V/beta-3 (Homo sapiens, UniProt P05106+P06756); assay: Binding affinity towards vitronectin receptor (AlphaV-beta3 integrin).; type: protein-complex assay
Method in brief: (§1)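 Purified integrin (αvβ3; αIIbβ3) was bead-coupled overnight at 4 °C. Competitive electrochemiluminescent binding used Ru-labelled vitronectin for αvβ3 and Ru-labelled fibrinogen for αIIbβ3, in pH 7.5 Tris buffer with Ca2+, Mg2+, Mn2+, 1% BSA and 0.05% Tween-20, for 2 h at 25 °C. DMSO serial dilutions were used. Nonspecific binding was taken with excess unlabelled ligand or 5 mM EDTA. Ki came from a four-parameter fit, SD of ≥2 determinations.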

[2] = target: Integrin alpha-IIb/beta-3 (Homo sapiens, UniProt P05106+P08514); assay: Affinity for alphaIIb-beta3 integrin; type: protein-complex assay; method in brief: as §1
Chain of Integrin alpha-IIb/beta-3 (P05106 27-788 limits assumed): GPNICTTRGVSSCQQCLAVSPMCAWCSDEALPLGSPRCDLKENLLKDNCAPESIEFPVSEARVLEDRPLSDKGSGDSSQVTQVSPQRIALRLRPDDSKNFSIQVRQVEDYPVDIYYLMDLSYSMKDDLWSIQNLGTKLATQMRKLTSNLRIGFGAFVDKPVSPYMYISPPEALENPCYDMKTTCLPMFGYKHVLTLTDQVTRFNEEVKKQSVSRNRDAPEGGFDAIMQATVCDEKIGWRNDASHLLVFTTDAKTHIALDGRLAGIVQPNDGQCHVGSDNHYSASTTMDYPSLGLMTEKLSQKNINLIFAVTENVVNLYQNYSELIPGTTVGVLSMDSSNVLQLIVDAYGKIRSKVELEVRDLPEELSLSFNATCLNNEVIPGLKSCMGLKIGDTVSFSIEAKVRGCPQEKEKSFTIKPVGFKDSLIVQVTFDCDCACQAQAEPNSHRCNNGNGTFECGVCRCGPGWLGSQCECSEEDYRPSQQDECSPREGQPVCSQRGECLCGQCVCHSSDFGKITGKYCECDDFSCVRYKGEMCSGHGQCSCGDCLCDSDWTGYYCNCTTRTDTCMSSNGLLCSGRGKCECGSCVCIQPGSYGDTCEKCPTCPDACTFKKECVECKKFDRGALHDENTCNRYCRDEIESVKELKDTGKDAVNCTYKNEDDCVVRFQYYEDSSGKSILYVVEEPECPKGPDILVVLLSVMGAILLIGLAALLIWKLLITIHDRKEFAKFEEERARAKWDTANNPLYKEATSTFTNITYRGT
Chain of Integrin alpha-IIb/beta-3 (P08514 32-887 limits assumed): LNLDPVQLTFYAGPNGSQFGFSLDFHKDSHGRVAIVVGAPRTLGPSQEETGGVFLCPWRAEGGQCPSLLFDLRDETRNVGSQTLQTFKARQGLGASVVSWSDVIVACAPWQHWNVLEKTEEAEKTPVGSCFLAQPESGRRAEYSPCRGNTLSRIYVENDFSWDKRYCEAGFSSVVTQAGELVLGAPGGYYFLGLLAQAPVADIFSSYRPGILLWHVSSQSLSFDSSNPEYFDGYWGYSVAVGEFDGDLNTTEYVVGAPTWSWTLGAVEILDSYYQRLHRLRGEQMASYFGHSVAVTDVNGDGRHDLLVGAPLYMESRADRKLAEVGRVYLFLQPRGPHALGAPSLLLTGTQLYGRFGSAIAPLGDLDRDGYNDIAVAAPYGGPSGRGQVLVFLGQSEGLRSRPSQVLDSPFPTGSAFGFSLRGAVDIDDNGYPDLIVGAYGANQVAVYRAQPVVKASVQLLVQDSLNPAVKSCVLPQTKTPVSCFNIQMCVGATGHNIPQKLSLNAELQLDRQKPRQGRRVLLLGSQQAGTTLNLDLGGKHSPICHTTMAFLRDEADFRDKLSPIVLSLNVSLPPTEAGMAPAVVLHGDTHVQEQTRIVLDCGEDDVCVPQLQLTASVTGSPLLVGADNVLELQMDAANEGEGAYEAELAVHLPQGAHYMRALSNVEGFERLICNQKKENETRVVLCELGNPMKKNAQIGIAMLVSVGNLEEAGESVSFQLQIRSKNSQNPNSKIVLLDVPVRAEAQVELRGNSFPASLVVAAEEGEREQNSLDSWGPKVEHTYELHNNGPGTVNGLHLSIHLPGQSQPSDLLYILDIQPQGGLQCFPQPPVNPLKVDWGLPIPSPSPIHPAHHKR
Chain of Integrin alpha-IIb/beta-3 (P08514 891-1039 limits assumed): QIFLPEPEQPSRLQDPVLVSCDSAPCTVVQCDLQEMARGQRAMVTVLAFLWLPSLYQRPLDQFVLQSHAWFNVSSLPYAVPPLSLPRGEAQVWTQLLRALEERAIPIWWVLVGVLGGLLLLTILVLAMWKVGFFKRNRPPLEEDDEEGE

Chain of Integrin alpha-V/beta-3 (P05106 27-788 limits assumed): as the sequence (P05106 27-788 limits assumed) above
Chain of Integrin alpha-V/beta-3 (P06756 31-889 limits assumed): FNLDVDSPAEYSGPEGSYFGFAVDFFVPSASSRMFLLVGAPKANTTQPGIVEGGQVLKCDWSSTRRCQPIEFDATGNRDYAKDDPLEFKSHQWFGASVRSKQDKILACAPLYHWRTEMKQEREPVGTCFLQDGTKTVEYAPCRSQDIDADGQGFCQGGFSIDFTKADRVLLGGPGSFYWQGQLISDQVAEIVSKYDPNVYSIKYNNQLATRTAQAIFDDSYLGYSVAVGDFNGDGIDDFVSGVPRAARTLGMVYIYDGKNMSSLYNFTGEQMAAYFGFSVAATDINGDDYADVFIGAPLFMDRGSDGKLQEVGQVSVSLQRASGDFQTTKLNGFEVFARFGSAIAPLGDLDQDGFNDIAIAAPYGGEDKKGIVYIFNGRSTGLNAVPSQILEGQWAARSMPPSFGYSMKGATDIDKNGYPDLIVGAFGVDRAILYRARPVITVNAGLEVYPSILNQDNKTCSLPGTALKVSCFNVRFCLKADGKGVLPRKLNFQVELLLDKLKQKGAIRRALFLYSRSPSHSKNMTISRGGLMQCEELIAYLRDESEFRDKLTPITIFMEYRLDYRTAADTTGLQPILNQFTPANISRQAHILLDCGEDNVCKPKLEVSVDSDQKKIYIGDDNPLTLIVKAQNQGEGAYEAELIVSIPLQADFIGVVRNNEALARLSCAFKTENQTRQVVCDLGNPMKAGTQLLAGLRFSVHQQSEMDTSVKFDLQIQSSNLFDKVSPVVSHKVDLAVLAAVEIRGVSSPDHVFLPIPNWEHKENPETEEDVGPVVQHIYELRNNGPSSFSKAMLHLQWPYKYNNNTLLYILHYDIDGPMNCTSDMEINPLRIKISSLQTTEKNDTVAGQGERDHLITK
Chain of Integrin alpha-V/beta-3 (P06756 891-1048 limits assumed): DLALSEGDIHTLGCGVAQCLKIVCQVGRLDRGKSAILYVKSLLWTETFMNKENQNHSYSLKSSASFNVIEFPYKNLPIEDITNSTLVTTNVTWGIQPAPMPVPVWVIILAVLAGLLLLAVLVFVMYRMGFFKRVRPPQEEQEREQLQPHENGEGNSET

pKi [1] | pKi [2] | SMILES
8.29 |  | O=C(O)CC(NC(=O)C1CC(=O)N(c2cccc(NC3=NCCN3)c2)C1)c1cccnc1 (stereo not drawn)
7.28 |  | NC(N)=Nc1ccc(Cl)c(N2CC(C(=O)NC(CC(=O)O)c3cccnc3)CC2=O)c1 (stereo not drawn)
8.54 |  | NC(N)=Nc1ccc(F)c(N2CC(C(=O)NC(CC(=O)O)c3cccnc3)CC2=O)c1 (stereo not drawn)
< 6.00 | < 4.60 | O=C(O)C[C@H](NC(=O)[C@H]1CC(=O)N(c2cccc(NC(=O)NCc3ccccc3)c2)C1)c1cccc(F)c1
8.14 | < 4.60 | O=C(O)C[C@@H](NC(=O)[C@@H]1CC(=O)N(c2cccc(NC3=NCCCN3)c2)C1)c1ccc2c(c1)OCO2
8.85 |  | O=C(O)CC(NC(=O)C1CC(=O)N(c2cccc(NC3=NCCCN3)c2)C1)c1cccnc1 (stereo not drawn)
6.81 | < 4.60 | O=C(O)C[C@@H](NC(=O)[C@@H]1CC(=O)N(c2cccc(NC(=O)NCc3ccccc3)c2)C1)c1cccc(F)c1
10.00 | 5.68 | O=C(O)C[C@H](NC(=O)[C@@H]1CC(=O)N(c2cccc(NC3=NCCCN3)c2)C1)c1ccc2c(c1)OCO2
7.98 |  | O=C(O)CC(NC(=O)C1CC(=O)N(c2cccc(NC(=O)NCc3ccccc3)c2)C1)c1cccnc1 (stereo not drawn)
7.15 |  | O=C(O)CC(NC(=O)C1CC(=O)N(c2cccc(NC(=O)NCc3ccccc3)c2)C1)c1ccccc1 (stereo not drawn)
9.15 |  | O=C(O)CC(NC(=O)C1CC(=O)N(c2cccc(NC3=NCCCN3)c2)C1)c1ccc2c(c1)OCO2 (stereo not drawn)
< 6.00 | < 4.60 | O=C(O)C[C@@H](NC(=O)[C@H]1CC(=O)N(c2cccc(NC(=O)NCc3ccccc3)c2)C1)c1cccc(F)c1
7.95 |  | O=C(O)CC(NC(=O)C1CC(=O)N(c2cccc(NC(=O)NCc3ccccc3)c2)C1)c1cccc(F)c1 (stereo not drawn)
9.30 |  | O=C(O)CC(NC(=O)C1CC(=O)N(c2cc(NC3=NCCCN3)ccc2F)C1)c1ccc2c(c1)OCO2 (stereo not drawn)
8.62 |  | O=C(O)CC(NC(=O)C1CC(=O)N(c2cccc(NC(=O)NCc3ccccc3)c2)C1)c1ccc2c(c1)OCO2 (stereo not drawn)
7.78 |  | N=C(N)Nc1cccc(N2CC(C(=O)NC(CC(=O)O)c3cccnc3)CC2=O)c1 (stereo not drawn)
8.00 | < 4.60 | O=C(O)C[C@H](NC(=O)[C@@H]1CC(=O)N(c2cccc(NC(=O)NCc3ccccc3)c2)C1)c1cccc(F)c1
